Assay results from ChEMBL document CHEMBL1157774, “Investigations of fungal secondary metabolites with potential anticancer activity” (J Nat Prod, 2010).
Calls of active or inactive are those of the source. No cut-off for these calls is given here.

Columns and labels:
SK-MEL-28 = assay: Growth inhibition of apoptosis-resistant human SK-MEL-28 cells after 72 hrs by MTT assay; format: functional, cell-based; details: SK-MEL-28, 72 h
Method in brief: (§1)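 Cells seeded at 10 000 to 40 000 cells/mL, depending on line, and plated 24 h before treatment. Cultured 72 h with or without (control) compound. Viable cells measured by MTT reduction to formazan, absorbance at 570 nm (reference 630 nm). IC50 reported as mean ± SEM. Media carried 4 mM glutamine, gentamicin and penicillin-streptomycin. B16F10 grown in RPMI with 10% heat-inactivated FCS.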

Hs 683 = assay: Growth inhibition of apoptosis-sensitive human Hs 683 cells after 72 hrs by MTT assay; format: functional, cell-based; details: Hs 683, 72 h; method in brief: as §1
[1] = Growth inhibition of apoptosis-resistant human U373 cells after 72 hrs by MTT assay; format: functional, cell-based, U-373MG ATCC; details: U373 MG; method in brief: as §1
B16-F10 [2] = assay: Growth inhibition of apoptosis-sensitive mouse B16F10 cells after 72 hrs by MTT assay; format: functional, cell-based; details: B16-F10, 72 h; method in brief: as §1
[3] = Growth inhibition of apoptosis-resistant human OE21 cells after 72 hrs by MTT assay; format: functional, cell-based; details: OE21, 72 h; method in brief: as §1
A549 = assay: Growth inhibition of apoptosis-resistant human A549 cells after 72 hrs by MTT assay; format: functional, cell-based; details: A549, 72 h; method in brief: as §1
B16-F10 [4] = assay: Cytostatic effect against apoptosis-sensitive mouse B16F10 cells assessed as impairment of cell population development at 20 uM by quantitative video microscopy
B16-F10 [5] = assay: Cytostatic effect against apoptosis-sensitive mouse B16F10 cells assessed as impairment of cell population development at 20 uM by quantitative video microscopy; format: functional, cell-based
Method in brief: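 Computer-assisted phase-contrast microscopy (quantitative videomicroscopy) of B16F10 cells in RPMI with 10% heat-inactivated FCS, monitored 72 h without (control) or with compound. Time-lapse image sequences built into movies. Growth level taken as ratio of cell counts in first versus last frames. Cells counted in 1 mm2 fields at G×20, triplicate conditions, five fields each (15 fields per condition), mean ± SEM.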

Row | Compound | IC50 (SK-MEL-28) [µM] | IC50 (Hs 683) [µM] | IC50 [1] [µM] | IC50 (B16-F10 [2]) [µM] | IC50 [3] [µM] | IC50 (A549) [µM] | inhibition (B16-F10 [4]) | inhibition (B16-F10 [5])
1 | C/C=C/C=C/C(=O)[C@@H]1[C@@H]([C@]2(C)OC(=O)C(C)=C2O)C2\C(=C(O)/C=C/C=C/C)C(=O)[C@]1(C)C(=O)[C@@]2(C)O [BISLONGIQUINOLIDE] | 8 | 22 | 4 | 3 | 9 | 11 |  | 
2 | C/C=C/C=C/C(=O)C1=C(O)[C@@]2(C)C3C(C(=O)CC/C=C/C)=C(O)[C@@]4(C)C1[C@]1(C)O[C@@]4(O)[C@@]3(C)O[C@@]12O [DIHYDROTRICHODIMEROL] | 33 | 34 | 25 | 3 | 28 | 33 | Active | 
3 | O[C@H]1[C@H]2c3cc4c(cc3CN3CCC(=C[C@@H]1O)[C@H]23)OCO4 [LYCORINE] | 2 | 2 | 2 | 2 | 2 | 2 |  | Active
4 | O=C1N[C@@H]2C(=C[C@H](O)[C@@H](O)[C@H]2O)c2cc3c(c(O)c21)OCO3 [NARCICLASINE] | 0.05 | 0.05 | 0.05 | 0.05 | 0.05 | 0.05 |  | 
5 | C[C@@H]1[C@@]2(C)CC[C@@H]3[C@H]2CC[C@@]1(C)O[C@@]3(C)O [SEIRICARDINE B] | > 100 | > 100 | > 100 | > 100 | > 100 | > 100 |  | 
6 | C[C@@H]1[C@@]2(C)CC[C@@H]3[C@H]2CC[C@@]1(C)O[C@]3(C)O [SEIRICARDINE C] | > 100 | > 100 | > 100 | > 100 | > 100 | > 100 |  | 
